Assay results as given in PubChem BioAssay.
Active and inactive are the calls of the source.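 Rule for the calls, unless noted: active = compounds giving at least 50% inhibition in the cell-based MKP-3 phosphatase rescue imaging test; inactive = the rest.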

Legend:
[1] = inhibitors of TNFa-induced NFkB p65 translocation, primary screen, imaging, HUVEC, MLSMR starter and 10KST1 sets (AID 438;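 active = inhibition above 20% together with a positive visual image hit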;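 note: compound added about 3h40 before a 20 min TNFalpha stimulation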;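 for inhibition: signal is the nuclear over cytoplasmic p65 intensity ratio per well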); settings: HUVEC TNFa-induced p65 nuclear translocation; cell count: measured here: nuclei count (cytotoxicity indicator), at 2.08 µM; inhibition: at 2 µM, stronger effect = higher value, 0% TNFa-plus-vehicle, 100% no-TNFa wells
[2] = inhibitors of E-selectin induction by TNFa, primary screen, imaging, HUVEC, immunofluorescence, MLSMR starter and 10KST1 sets (AID 487;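 active = visually confirmed hit in the image check and inhibition above 20%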;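 for inhibition: signal is fraction of cell area covered by stained E-selectin grains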;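 for nuclei count: 100% = median nuclei count of all wells on the same plate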); settings: HUVEC TNFalpha-induced E-selectin immunofluorescence imaging, at 2 µM; inhibition: stronger effect = higher value; nuclei count: measured here: cell number, toxicity
[3] = DUSP6 inhibitors restoring Erk phosphorylation by chemical complementation, primary imaging in DUSP6-transfected HeLa (AID 609); settings: HeLa MKP-3 transfected, phospho-Erk imaging KS statistic, at 10 µM, cells stimulated with TPA for 15 min;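 for inhibition: phospho-Erk level distribution per well compared with pooled transfected vehicle control wells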
[4] = molecular target: Dual specificity protein phosphatase 6 (Homo sapiens) (UniProt Q16828); test: as above; settings: HeLa MKP-3 transfected, phospho-Erk imaging KS statistic; at 10 µM; stronger effect = higher value; cells stimulated with TPA for 15 min
Chain of Dual specificity protein phosphatase 6 (Homo sapiens) (Q16828 whole entry, looked up): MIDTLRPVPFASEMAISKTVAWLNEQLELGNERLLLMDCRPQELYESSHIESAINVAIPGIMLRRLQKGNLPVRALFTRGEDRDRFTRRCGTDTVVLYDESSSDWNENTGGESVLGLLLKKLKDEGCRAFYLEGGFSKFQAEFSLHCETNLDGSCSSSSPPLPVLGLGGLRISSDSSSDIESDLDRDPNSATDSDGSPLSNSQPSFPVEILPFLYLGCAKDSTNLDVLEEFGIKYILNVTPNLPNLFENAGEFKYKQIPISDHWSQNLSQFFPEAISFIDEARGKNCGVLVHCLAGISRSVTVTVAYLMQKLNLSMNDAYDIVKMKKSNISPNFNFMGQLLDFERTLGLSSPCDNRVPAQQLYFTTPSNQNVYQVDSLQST

[5] = molecular target: Voltage-gated potassium channel subunit beta-2 (Rattus norvegicus) (UniProt P62483); test: KvBeta enzyme negative modulators, primary screen, biochemical, NADPH fluorescence (AID 622;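 active = fluorescence slope higher than the sample average by over 3 SD, cut at about -0.22 in these data, passing the limit was not always enough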;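 note: slope of raw intensity against log time taken from 70 to 1610 s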); settings: recombinant KvBeta, 4-cyanobenzaldehyde reduction, at 10 µM, stronger effect = higher value
Chain of Voltage-gated potassium channel subunit beta-2 (Rattus norvegicus) (P62483 whole entry, looked up): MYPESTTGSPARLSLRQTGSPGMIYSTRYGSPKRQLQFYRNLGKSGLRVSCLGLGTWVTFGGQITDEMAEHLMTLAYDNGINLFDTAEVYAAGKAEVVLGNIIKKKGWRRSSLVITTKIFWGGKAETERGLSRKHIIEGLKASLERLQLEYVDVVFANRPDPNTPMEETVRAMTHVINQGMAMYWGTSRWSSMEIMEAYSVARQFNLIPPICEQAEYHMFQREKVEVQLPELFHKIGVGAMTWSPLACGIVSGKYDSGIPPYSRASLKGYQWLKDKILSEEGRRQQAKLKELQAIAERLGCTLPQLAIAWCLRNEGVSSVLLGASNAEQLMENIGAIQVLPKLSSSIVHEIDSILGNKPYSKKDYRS

[6] = molecular target: Voltage-gated potassium channel subunit beta-2 (Rattus norvegicus) (UniProt P62483); test: KvBeta positive modulators, primary screen, biochemical, NADPH fluorescence (AID 623;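 active = NADPH fluorescence slope more negative than the mean of all samples by about 3 SD, 99.7% confidence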;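 note: fluorescence intensity change per second fitted from 20 to 320 s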); settings: Recombinant KvBeta, NADPH fluorescence decrease slope, 10 min; at 10 µM; stronger effect = lower value
[7] = molecular target: Muscarinic acetylcholine receptor M4 (Homo sapiens) (UniProt P08173); test: compounds altering M4/GIRK thallium flux, either direction, primary screen, M4 allosteric agonist project, cell-based, HEK293 M4/GIRK, BTC-AM (AID 625;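 active = fluorescence slope after compound addition differing from the mean of all tested samples at 99.7% confidence, mostly higher but some lower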;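 note: thallium influx through GIRK channels coupled to M4 in HEK293 cells with BTC-AM dye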); settings: at 10 µM, actives lie on both sides
Chain of Muscarinic acetylcholine receptor M4 (Homo sapiens) (P08173 whole entry, looked up): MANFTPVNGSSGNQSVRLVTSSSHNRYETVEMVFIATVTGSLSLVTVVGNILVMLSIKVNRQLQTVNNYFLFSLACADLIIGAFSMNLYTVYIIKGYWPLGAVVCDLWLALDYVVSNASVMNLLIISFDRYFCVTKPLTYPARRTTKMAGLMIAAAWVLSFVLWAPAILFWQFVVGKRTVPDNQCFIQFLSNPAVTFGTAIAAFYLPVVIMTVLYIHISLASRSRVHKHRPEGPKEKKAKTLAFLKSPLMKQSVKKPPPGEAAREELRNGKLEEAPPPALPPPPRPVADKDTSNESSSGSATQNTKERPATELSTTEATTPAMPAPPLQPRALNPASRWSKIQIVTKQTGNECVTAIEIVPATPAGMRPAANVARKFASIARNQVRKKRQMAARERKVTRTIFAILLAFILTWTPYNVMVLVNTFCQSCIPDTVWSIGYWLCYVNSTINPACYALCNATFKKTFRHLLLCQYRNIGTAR
Method in brief: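 Assay system: HEK293 cells with M4 receptor and GIRK channels / Controls: carbachol and DMSO controls / Schedule: 1 h dye loading, 2 min kinetic read / Technique: kinetic fluorescence with BTC-AM dye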

[8] = inhibitors of larval lipid processing in zebrafish, primary screen, whole organism, PED6 fluorescence, gall bladder and intestine (AID 686;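 active = a full or partial loss of lipid-probe fluorescence in the fish gall bladder, intestine or both, judged by eye; inactive = no fluorescence loss, or compound toxic to the fish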;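 note: larvae 5 to 7 days old with five fish per well; signal comes from phospholipase A2 cleavage of quenched PED6 carried via bile; overnight exposure to compound and PED6 before scoring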); settings: Zebrafish larvae PED6 lipid processing, fluorescence scoring; screened at 20 µM (by protocol)
Method in brief: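 Doses: 20 µM single dose. Test system: live zebrafish larvae aged 5-7 days, whole organism. Quantity: five larvae per well. Measured by: By-eye fluorescence microscopy. Reagent: ingested quenched lipid PED6 at 100 nM. Read-out: visual per-well fluorescence inhibition score. Times: overnight exposure of larvae to compound plus PED6.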

[9] = inhibitors of Chlamydomonas gravitaxis, primary screen, whole organism, Chlamydomonas reinhardtii, WT vs cilia-less mutant, absorbance, 96-well (AID 463189;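 active = inhibition at or above 50% relative to wild type and mutant plate controls; inactive = inhibition below 50%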;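 note: 0% = wild type cc124 cells in DMSO and 100% = ciliumless bld1 mutant cells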); settings: OD600 absorbance, 2 days, at 10 µM, stronger effect = higher value
[10] = measured here: cell density z-score
[11] = measured here: nuclear c-Myc green intensity z-score
[12] = measured here: nuclear pErk red intensity z-score, stronger effect = higher value

Structure (SMILES)	cell count [1]	inhibition [1]	inhibition [2]	nuclei count [2]	z-score [3, 10]	z-score [3, 11]	z-score [3, 12]	inhibition [4]	fluorescence slope [5]	NADPH fluorescence slope [6]	fluorescence slope [7]	outcome [8]	inhibition [9]
Cc1nn(CC(N)=O)c(=O)c2ccccc12	579	-2.9% (inactive)	-62.8% (inactive)	142%	2.22	-0.838	0.00121	10.9% (inactive)	-0.485 (inactive)	-0.00011 (inactive)	0.00427 (inactive)	inactive	-4.61% (inactive)
CCCOc1ccccc1C(=O)NCCCC(=O)O	697	10.3% (inactive)	-31.2% (inactive)	137%	0.264	0.35	-1.68	1.63% (inactive)	-0.447 (inactive)	-6.8e-05 (inactive)	0.00573 (inactive)	inactive	23.9% (inactive)
CCCC1Cc2c(sc3nc(SC)nc(N)c23)CO1 (centres undefined)	489	-14.7% (inactive)	27.8% (inactive)	170%	-0.331	0.0787	0.594	-3.97% (inactive)	-0.47 (inactive)	-4.4e-05 (inactive)	0.00573 (inactive)	inactive	27.7% (inactive)
CCCCCOC(=O)Cc1c(C)nc(-c2ccccc2)[nH]c1=O	373	-0.5% (inactive)	-157% (inactive)	157%	1.82	-0.595	-0.463	30.7% (inactive)	-0.474 (inactive)	-7.9e-05 (inactive)	0.00469 (inactive)	inactive	32% (inactive)
Cc1cc(/C=N/n2cnnc2)c(C)n1-c1ccc2c(c1)OCO2	374	0.6% (inactive)	-13.7% (inactive)	97.4%	-1.04	0.298	0.807	14% (inactive)	-0.569 (inactive)	-6.1e-05 (inactive)	0.00571 (inactive)	inactive	-15.4% (inactive)
Cc1cccc(-c2nnc3n2N=C(c2ccccc2)CS3)c1	713	6.8% (inactive)	-55.5% (inactive)	169%	0.462	-0.93	1.32	16.8% (inactive)	-0.415 (inactive)	-6.7e-05 (inactive)	0.00492 (inactive)	inactive	44.7% (inactive)
COc1ccccc1NC(=O)Nc1nnc(C(C)C)s1	702	-3.3% (inactive)	-24.3% (inactive)	157%	-0.239	-0.311	0.0371	-5.81% (inactive)	-0.476 (inactive)	-1.2e-05 (inactive)	0.00885 (inactive)	inactive	3.73% (inactive)
Cn1c(=O)c2c(nc(NCc3ccc4c(c3)OCO4)n2Cc2ccccc2)n(C)c1=O	656	-20.1% (inactive)	-108% (inactive)	96.2%	-0.797	-1.34	-1.17	-7.93% (inactive)	-0.5 (inactive)	-0.000109 (inactive)	0.00776 (inactive)	inactive	-2.21% (inactive)
CC(=O)N(Cc1ccccc1)c1ccc(C(=O)O)cc1	486	-9.7% (inactive)	-65.3% (inactive)	95.1%	-0.584	0.905	1.49	3.42% (inactive)	-0.454 (inactive)	3.6e-05 (inactive)	0.00471 (inactive)	inactive	18% (inactive)
CN1C(=O)C2(c3ccccc31)C1CCCC=C1C(C#N)=C(N)C2(C#N)C#N (centres undefined)	391	-7% (inactive)	-160% (inactive)	143%	-0.865	0.905	-0.897	29.4% (inactive)	-0.472 (inactive)	-1.9e-05 (inactive)	0.00434 (inactive)	inactive	4.14% (inactive)
CCN(CC)C(=O)C1CCN(c2ncnc3c2cnn3-c2ccc(C)cc2C)CC1	622	-8.2% (inactive)	-52.3% (inactive)	178%	1.38	-1.28	0.399	11.4% (inactive)	-0.416 (inactive)	-4.9e-05 (inactive)	0.00727 (inactive)	inactive	27.9% (inactive)
CSc1nc2[nH]c3c(c2c2ncnn12)CCCC3	547	-3.6% (inactive)	37.3% (inactive)	171%	-0.205	-0.317	-0.0331	1.98% (inactive)	-0.379 (inactive)	-4.9e-05 (inactive)	0.00321 (inactive)	inactive	44.1% (inactive)
CCNc1sc(C(=O)c2cccs2)c(N)c1C#N	583	0.3% (inactive)	-26.4% (inactive)	114%	0.394	-0.752	0.076	10.9% (inactive)	-0.442 (inactive)	-4.6e-05 (inactive)	0.00473 (inactive)	inactive	24.6% (inactive)
